Among all 20,000 compounds or so, about 25 (0.1%) were called active. The sample as a whole holds a higher share of actives than the screen did. Unmarked numbers belong to inactive results.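 Rule for the calls: active = mean replicate protection from cytokine-induced ATP loss at least 50% and at least 75% of replicates each reaching 50%; inconclusive = meets only one of the two criteria, mean or replicate share; inactive = fails both the mean and replicate share criteria.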
Experiment: preservation of ATP in cytokine-treated beta cells – cell-based, ATP luminescence, single point, primary screen (AID 488910)
Conditions: INS-1E cytokine-induced death, 48 h, at 10 µM, hits give high values, normalised: neutral wells 0, positive control 100
Method in brief: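 Assay system: INS-1E rat insulinoma cells. Amount: 8000 cells per well. Medium: phenol-red-free RPMI with 5% fetal bovine serum. Reagent: IL-1β, TNF-α and IFN-γ cytokine mix. Doses: one compound concentration, pin transfer. Schedule: 48 h co-treatment, 10 min post-lysis read. Detection: CellTiter-Glo luminescence measuring cellular ATP.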

Structure (SMILES) | protection from cytokine-induced ATP loss [%]
CC(C)NC(=O)N(C)C[C@H]1Oc2ccc(NS(C)(=O)=O)cc2CC(=O)N([C@@H](C)CO)C[C@@H]1C | 2.48
C[C@H]1CN([C@@H](C)CO)C(=O)c2cc(NC(=O)Cn3cnnn3)ccc2O[C@H]1CN(C)Cc1ccc(C(=O)O)cc1 | 1.96
C[C@@H]1CN([C@H](C)CO)C(=O)c2cc(NS(=O)(=O)c3ccccc3)ccc2O[C@H]1CN(C)S(=O)(=O)c1ccc(Cl)cc1 | -7.86
COc1ccc(NC(=O)N(C)C[C@H]2Oc3ccc(NC(=O)NC(C)C)cc3CC(=O)N([C@H](C)CO)C[C@H]2C)cc1 | 14
C[C@@H]1CN([C@@H](C)CO)C(=O)c2cc(NC(=O)Cn3cnnn3)ccc2O[C@H]1CN(C)Cc1ccc(C(F)(F)F)cc1 | -4.67
C[C@@H]1CCCCO[C@H](CN(C)CC2CC2)[C@@H](C)CN([C@H](C)CO)C(=O)c2cc(NC(=O)Cc3ccccc3)ccc2O1 | -0.194
C[C@@H]1CN([C@H](C)CO)C(=O)c2cccc(NC(=O)Nc3ccc4c(c3)OCO4)c2O[C@H]1CN(C)S(=O)(=O)c1ccc(Cl)cc1 | -2.56
COc1ccc(NC(=O)Nc2ccc3c(c2)C(=O)N([C@H](C)CO)C[C@H](C)[C@@H](CN(C)C(=O)Nc2ccc4c(c2)OCO4)O3)cc1 | 3.11
C[C@H]1CN([C@@H](C)CO)C(=O)Cc2cc(NC(=O)Cn3cnnn3)ccc2O[C@@H]1CN(C)Cc1ccc(-c2ccccc2)cc1 | 5.19
CC(C)NC(=O)Nc1ccc2c(c1)C(=O)N([C@@H](C)CO)C[C@@H](C)[C@H](CN(C)C(=O)NC1CCCCC1)O2 | 4.32
COc1ccc(NC(=O)Nc2ccc3c(c2)C(=O)N([C@H](C)CO)C[C@H](C)[C@@H](CN(C)C(=O)NC2CCCCC2)OCCCC[C@@H](C)O3)cc1 | 14.1
C[C@H]1CN([C@@H](C)CO)C(=O)Cc2cc(NC(=O)Nc3ccc(C(F)(F)F)cc3)ccc2O[C@@H]1CN(C)S(=O)(=O)c1ccc(Cl)cc1 | -4.37
Cc1noc(C)c1NC(=O)N(C)C[C@@H]1Oc2ccc(NS(C)(=O)=O)cc2C(=O)N([C@@H](C)CO)C[C@@H]1C | 1.81
Cc1ccc(S(=O)(=O)Nc2ccc3c(c2)C(=O)N([C@@H](C)CO)C[C@H](C)[C@H](CN(C)C(=O)Nc2ccc(C(F)(F)F)cc2)O3)cc1 | -7.22
COc1ccc(S(=O)(=O)Nc2ccc3c(c2)CC(=O)N([C@H](C)CO)C[C@@H](C)[C@@H](CN(C)C(=O)Nc2cccc4ccccc24)O3)cc1 | 0.838
CNC[C@H]1Oc2ccc(NC(=O)C3CCCCC3)cc2C(=O)N([C@H](C)CO)C[C@@H]1C | 1.62
CC(C)NC(=O)Nc1ccc2c(c1)C(=O)N([C@@H](C)CO)C[C@@H](C)[C@H](CN(C)Cc1ccc(-c3ccccc3)cc1)O2 | -8.83
CC(C)NC(=O)N(C)C[C@H]1Oc2ccc(NC(=O)Cn3cnnn3)cc2CC(=O)N([C@H](C)CO)C[C@H]1C | -1.35
C[C@@H]1CN([C@@H](C)CO)C(=O)c2cc(NC(=O)C3CCCCC3)ccc2O[C@@H]1CN(C)Cc1ccc(C(=O)O)cc1 | 3.82

Structure (SMILES) | protection from cytokine-induced ATP loss [%]
C[C@@H]1CN([C@@H](C)CO)C(=O)c2cc(NC(=O)CCN3CCOCC3)ccc2O[C@@H]1CN(C)S(=O)(=O)c1ccccc1 | 8.45
O=C(O)CCCCCC(=O)N/N=C/c1ccco1 | 17.1
COC(=O)CCCCCCC(=O)N/N=C/c1c(Cl)cc(OC)c(OC)c1Cl | 2.23
C[C@@H]1CN([C@@H](C)CO)C(=O)Cc2cc(NC(=O)Nc3ccc(F)cc3)ccc2O[C@@H]1CN(C)S(=O)(=O)c1ccccc1 | 13.1
C[C@@H]1CN([C@@H](C)CO)C(=O)Cc2cc(NC(=O)C3CCCCC3)ccc2O[C@@H]1CN(C)C(=O)Nc1ccc(C(F)(F)F)cc1 | -12.7
COc1ccc(NC(=O)N(C)C[C@@H]2Oc3c(NS(=O)(=O)c4ccc(OC)cc4)cccc3C(=O)N([C@H](C)CO)C[C@@H]2C)cc1 | 8.49
Cc1noc(C)c1NC(=O)Nc1ccc2c(c1)C(=O)N([C@@H](C)CO)C[C@H](C)[C@H](CN(C)Cc1ccc(-c3ccccc3)cc1)O2 | -3.13
C[C@@H]1CN([C@H](C)CO)C(=O)Cc2cc(NC(=O)Nc3ccc(C(F)(F)F)cc3)ccc2O[C@@H]1CN(C)S(=O)(=O)c1ccccc1 | -5.63
Cc1noc(C)c1S(=O)(=O)Nc1ccc2c(c1)CC(=O)N([C@H](C)CO)C[C@H](C)[C@H](CN(C)S(=O)(=O)c1cn(C)cn1)O2 | 15.3
C[C@@H]1CN([C@H](C)CO)C(=O)Cc2cc(NC(=O)CCN3CCOCC3)ccc2O[C@@H]1CN(C)S(C)(=O)=O | 3.88
Cc1noc(C)c1NC(=O)N(C)C[C@H]1Oc2c(NS(=O)(=O)c3cccs3)cccc2C(=O)N([C@@H](C)CO)C[C@@H]1C | 3.62
CC(C)NC(=O)Nc1cccc2c1O[C@@H](CN(C)Cc1ccc(C(=O)O)cc1)[C@@H](C)CN([C@H](C)CO)C2=O | 5.94
CNC[C@H]1OCCCC[C@@H](C)Oc2ccc(NC(=O)Cc3ccccc3)cc2C(=O)N([C@H](C)CO)C[C@@H]1C | -7.6
COc1ccc(NC(=O)N(C)C[C@@H]2Oc3c(NS(C)(=O)=O)cccc3C(=O)N([C@H](C)CO)C[C@H]2C)cc1 | 3.08
C[C@@H]1CN([C@H](C)CO)C(=O)c2cccc(NC(=O)Nc3ccc4c(c3)OCO4)c2O[C@@H]1CN(C)Cc1ccccc1 | -9.92
Cc1noc(C)c1NC(=O)N(C)C[C@H]1OCCCC[C@@H](C)Oc2ccc(NC(=O)NC(C)C)cc2C(=O)N([C@H](C)CO)C[C@@H]1C | -5.7
Cc1ccc(S(=O)(=O)N(C)C[C@H]2Oc3ccc(NS(=O)(=O)c4ccccc4)cc3CC(=O)N([C@@H](C)CO)C[C@H]2C)cc1 | -6.07
COc1ccc(NC(=O)N(C)C[C@H]2Oc3ccc(N(C)C)cc3C(=O)N([C@H](C)CO)C[C@H]2C)cc1 | 1.38

Source: PubChem BioAssay AID488910 (Broad Institute, 2010)
